Data taken from ChEMBL document CHEMBL1126899, “Nonpeptide angiotensin II antagonists derived from 1H-pyrazole-5-carboxylates and 4-aryl-1H-imidazole-5-carboxylates” (J Med Chem, 1993).
Blank lines part the entries; values can stand above or below the molecule they belong to. Active and inactive are the calls of the source. The calls are words filed in the database; no cut-off is given here.

Experiments:
Rattus norvegicus [1] = test: Time to produce onset of action for inhibition of Angiotensin II pressor response in conscious, normotensive rats at 1 mg/kg iv; Not active; assay type: functional, organism-based; parameters: dose 1 mg/kg
Outline: (§1)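 Conscious male Sprague-Dawley rats (300–400 g), instrumented for iv dosing and arterial pressure. A single iv or po bolus of compound (PEG 400 for some oral doses), then repeated AII challenges at 0.1 μg/kg iv. […] Averaged from at least two rats unless noted.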

Rattus norvegicus [2] = test: Peak percent inhibition of Angiotensin II pressor response in conscious, normotensive rats at 1 mg/kg iv; assay type: functional
Outline: (§2)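 Male Sprague-Dawley rats (300–400 g), conscious, catheterized for iv dosing and for arterial pressure and heart rate. Compound given iv or po; PEG 400 vehicle in some oral cases. AII 0.1 μg/kg iv boluses at set intervals afterward. % inhibition of the MAP rise was calculated at each time point, and the peak was taken. Averaged from at least two rats unless noted.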

Rattus norvegicus [3] = test: Peak percent inhibition of Angiotensin II pressor response in conscious, normotensive rats at 1 mg/kg po; assay type: functional; outline: as §2
[4] = molecular target: T1, Type-1 angiotensin II receptor (Oryctolagus cuniculus, UniProt P34976); test: Evaluation of Angiotensin II antagonistic activity by displacement of [125I]-Sar Ile-AII at the rabbit aorta Angiotensin II receptor, type 1; assay type: tissue-based
T1 sequence (P34976 whole entry): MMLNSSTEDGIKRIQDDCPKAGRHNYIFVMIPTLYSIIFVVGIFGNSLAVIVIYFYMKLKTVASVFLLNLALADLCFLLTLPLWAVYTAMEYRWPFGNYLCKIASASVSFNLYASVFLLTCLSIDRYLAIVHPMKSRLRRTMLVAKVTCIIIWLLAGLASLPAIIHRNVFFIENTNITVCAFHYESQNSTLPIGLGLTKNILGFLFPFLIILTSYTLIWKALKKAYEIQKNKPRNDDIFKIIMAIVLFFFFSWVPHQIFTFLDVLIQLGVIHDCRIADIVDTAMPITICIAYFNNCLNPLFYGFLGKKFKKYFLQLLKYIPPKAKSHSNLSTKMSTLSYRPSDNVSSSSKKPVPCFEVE
Outline: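 Rabbit aorta membranes, run without BSA. Competition against [¹²⁵I]Sar¹Ile⁸-AII, in duplicate tubes. Some values are means of two or more separate assays. Standard error is estimated at <30% of the mean.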

Rattus norvegicus [5] = test: Peak percent inhibition of Angiotensin II pressor response in conscious, normotensive rats at 0.1 mg/kg iv; assay type: functional; outline: as §2
Rattus norvegicus [6] = test: Time to produce onset of action for inhibition of Angiotensin II pressor response in conscious, normotensive rats at 0.1 mg/kg po; assay type: functional; outline: as §1
Rattus norvegicus [7] = test: Time to produce onset of action for inhibition of Angiotensin II pressor response in conscious, normotensive rats at 0.1 mg/kg iv; assay type: functional; outline: as §1
Rattus norvegicus [8] = test: Time to produce onset of action for inhibition of Angiotensin II pressor response in conscious, normotensive rats at 1 mg/kg po; assay type: functional; outline: as §1
Rattus norvegicus [9] = test: Peak percent inhibition of Angiotensin II pressor response in conscious, normotensive rats at 0.1 mg/kg po; assay type: functional; outline: as §2
Rattus norvegicus [10] = test: Time to produce onset of action for inhibition of Angiotensin II pressor response in conscious, normotensive rats at 0.3 mg/kg iv; assay type: functional; outline: as §1
Rattus norvegicus [11] = test: Peak percent inhibition of Angiotensin II pressor response in conscious, normotensive rats at 0.3 mg/kg po; assay type: functional; outline: as §2
Rattus norvegicus [12] = test: Time to produce onset of action for inhibition of Angiotensin II pressor response in conscious, normotensive rats at 0.3 mg/kg po; assay type: functional; outline: as §1
Rattus norvegicus [13] = test: Peak percent inhibition of Angiotensin II pressor response in conscious, normotensive rats at 0.3 mg/kg iv; assay type: functional; outline: as §2
Rattus norvegicus [14] = test: Peak percent inhibition of Angiotensin II pressor response in conscious, normotensive rats 1 at mg/kg iv; assay type: functional; outline: as §2
Rattus norvegicus [15] = test: Time to produce onset of action for inhibition of Angiotensin II pressor response in conscious, normotensive rats 1 at mg/kg iv; assay type: functional; outline: as §1
Rattus norvegicus [16] = test: Time to produce onset of action for inhibition of pressor response in conscious, normotensive rats at 3 mg/kg po (no. of animals treated); assay type: functional; outline: as §1
Rattus norvegicus [17] = test: Peak percent inhibition of Angiotensin II pressor response in conscious, normotensive rats at 0.3 mg/kg po (no. of animals treated); assay type: functional; outline: as §2
Rattus norvegicus [18] = test: Peak percent inhibition of Angiotensin II pressor response in conscious, normotensive rats at 0.3 mg/kg iv (no. of animals treated); assay type: functional; outline: as §2
Rattus norvegicus [19] = test: Time to produce onset of action for inhibition of pressor response in conscious, normotensive rats at 1 mg/kg iv (no. of animals treated); assay type: functional; outline: as §1
Rattus norvegicus [20] = test: Time to produce onset of action for inhibition of pressor response in conscious, normotensive rats 0.3 mg/kg po (no. of animals treated); assay type: functional; outline: as §1
Rattus norvegicus [21] = test: Peak percent inhibition of Angiotensin II pressor response in conscious, normotensive rats at 3 mg/kg po (no. of animals treated); assay type: functional; outline: as §2
Rattus norvegicus [22] = test: Time to produce onset of action for inhibition of pressor response in conscious, normotensive rats at 0.3 mg/kg iv (no. of animals treated); assay type: functional; outline: as §1
Rattus norvegicus [23] = test: Peak percent inhibition of Angiotensin II pressor response in conscious, normotensive rats at 1 mg/kg iv (no. of animals treated); assay type: functional; outline: as §2
Rattus norvegicus [24] = test: Peak percent inhibition of Angiotensin II pressor response in conscious, normotensive rats at 3 mg/kg iv (no. of animals treated); assay type: functional; outline: as §2
Rattus norvegicus [25] = test: Time to produce onset of action for inhibition of pressor response in conscious, normotensive rats at 3 mg/kg iv (no. of animals treated); assay type: functional; outline: as §1
Rattus norvegicus [26] = test: Peak percent inhibition of Angiotensin II pressor response in conscious, normotensive rats at 0.1 mg/kg iv (no. of animals treated); assay type: functional; outline: as §2
Rattus norvegicus [27] = test: Time to produce onset of action for inhibition of pressor response in conscious, normotensive rats at 1 mg/kg po (no. of animals treated); assay type: functional; outline: as §1
Rattus norvegicus [28] = test: Time to produce onset of action for inhibition of pressor response in conscious, normotensive rats at 0.3 mg/kg po (no. of animals treated); assay type: functional; outline: as §1
Rattus norvegicus [29] = test: Peak percent inhibition of Angiotensin II pressor response in conscious, normotensive rats at 1 mg/kg po (no. of animals treated); assay type: functional; outline: as §2
Rattus norvegicus [30] = test: Time to produce onset of action for inhibition of pressor response in conscious, normotensive rats at 0.1 mg/kg iv (no. of animals treated); assay type: functional; outline: as §1
Rattus norvegicus [31] = test: Time to produce onset of action for inhibition of Angiotensin II pressor response in conscious, normotensive rats at 0..3 mg/kg iv; assay type: functional; outline: as §1

SMILES: CCCCc1nn(-c2c(Cl)cccc2Cl)c(C(=O)OCC)c1Cc1ccc(-c2ccccc2-c2nn[nH]n2)cc1
Duration (Rattus norvegicus [1]): inactive
inhibition in vivo at 1 mg/kg (Rattus norvegicus [2]): 16%

SMILES: CCCc1nn(CC(F)(F)F)c(C(=O)O)c1Cc1ccc(-c2ccccc2-c2nn[nH]n2)cc1
inhibition in vivo at 1 mg/kg (Rattus norvegicus [3]): 75%
IC50 [4]: 1.6 nM
inhibition in vivo at 0.1 mg/kg (Rattus norvegicus [5]): 62%
Duration (Rattus norvegicus [6]): ~2 h
Duration (Rattus norvegicus [7]): ~5 h
Duration (Rattus norvegicus [8]): >23 h
inhibition in vivo at 0.1 mg/kg (Rattus norvegicus [9]): 54%
Duration (Rattus norvegicus [10]): >24 h
inhibition in vivo at 0.3 mg/kg (Rattus norvegicus [11]): 66%
Duration (Rattus norvegicus [12]): >3 h
inhibition in vivo at 0.3 mg/kg (Rattus norvegicus [13]): 93%

SMILES: CCCCc1nc(Cl)c(CO)n1Cc1ccc(-c2ccccc2-c2nnn[nH]2)cc1 [LOSARTAN]
Duration (Rattus norvegicus [16]): >4.5 h
inhibition in vivo at 0.3 mg/kg (Rattus norvegicus [17]): 36%
inhibition in vivo at 0.3 mg/kg (Rattus norvegicus [18]): 52%
Duration (Rattus norvegicus [19]): >6 h
Duration (Rattus norvegicus [20]): >3.5 h
inhibition in vivo at 3 mg/kg (Rattus norvegicus [21]): 94%
Duration (Rattus norvegicus [22]): 5.5 h
inhibition in vivo at 1 mg/kg (Rattus norvegicus [23]): 78%

SMILES: CCCCc1nc(-c2ccccc2)c(C(=O)O)n1Cc1ccc(-c2ccccc2-c2nn[nH]n2)cc1
IC50 [4]: 2.1 nM
inhibition in vivo at 3 mg/kg (Rattus norvegicus [24]): 100%
Duration (Rattus norvegicus [25]): >24 h

SMILES: CCCCc1nc(Cl)c(C(=O)O)n1Cc1ccc(-c2ccccc2-c2nn[nH]n2)cc1 [CARBOXYLIC ACID METABOLITE]
inhibition in vivo at 0.1 mg/kg (Rattus norvegicus [26]): 63%
Duration (Rattus norvegicus [27]): >7 h
Duration (Rattus norvegicus [28]): 2.8 h
inhibition in vivo at 0.3 mg/kg (Rattus norvegicus [17]): 63%
inhibition in vivo at 0.3 mg/kg (Rattus norvegicus [18]): 100%
inhibition in vivo at 1 mg/kg (Rattus norvegicus [29]): 72%
Duration (Rattus norvegicus [22]): >29 h
Duration (Rattus norvegicus [30]): ~4 h

Further lines, with some results ahead:

IC50 [4]: 2.9 nM
SMILES: CCCCc1nn(-c2ccccc2)c(C(=O)O)c1Cc1ccc(-c2ccccc2-c2nn[nH]n2)cc1
Inhibition (Rattus norvegicus [14]): 96%
Duration (Rattus norvegicus [15]): >6 h

IC50 [4]: 0.42 nM
SMILES: CCCc1nn(Cc2ccccc2)c(C(=O)O)c1Cc1ccc(-c2ccccc2-c2nn[nH]n2)cc1
inhibition in vivo at 1 mg/kg (Rattus norvegicus [3]): 100%
Duration (Rattus norvegicus [8]): >23 h
inhibition in vivo at 0.3 mg/kg (Rattus norvegicus [11]): 82%
Duration (Rattus norvegicus [31]): >24 h
Duration (Rattus norvegicus [12]): >4 h
inhibition in vivo at 0.3 mg/kg (Rattus norvegicus [13]): 95%
